Shown is part of a subset that was picked to be rich in hits.
Myeloid diff 2: compounds promoting myeloid differentiation; ER-HoxA9 myeloid progenitors, lysozyme-GFP differentiation, flow cytometry; calls only at 10 µM; actives 1% (n = 360,000); AID 624256;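 active means normalized GFP-positive differentiation at or above the plate's own cutoff, the solvent-only control mean plus 3 SD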;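 further: cells exposed to compound for four days before flow analysis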
ABCB6 inh 2: blocks the human ABCB6 transporter; fluorescence ratio to DMSO, % at 10 µM; K562-ABCB6 porphyrin accumulation, flow cytometry, 1 h; active compounds read low; actives 0.19% (n = 360,000); Q9NP58;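 active means fluorescence ratio to DMSO below 75%, the collection mean minus 3 SD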;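 further: signal is porphyrin accumulated inside mitochondria; 100% equals median channel fluorescence of DMSO control wells; lower ratio means ABCB6 inhibition with less porphyrin fluorescence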
Target sequence (Q9NP58 whole entry, looked up): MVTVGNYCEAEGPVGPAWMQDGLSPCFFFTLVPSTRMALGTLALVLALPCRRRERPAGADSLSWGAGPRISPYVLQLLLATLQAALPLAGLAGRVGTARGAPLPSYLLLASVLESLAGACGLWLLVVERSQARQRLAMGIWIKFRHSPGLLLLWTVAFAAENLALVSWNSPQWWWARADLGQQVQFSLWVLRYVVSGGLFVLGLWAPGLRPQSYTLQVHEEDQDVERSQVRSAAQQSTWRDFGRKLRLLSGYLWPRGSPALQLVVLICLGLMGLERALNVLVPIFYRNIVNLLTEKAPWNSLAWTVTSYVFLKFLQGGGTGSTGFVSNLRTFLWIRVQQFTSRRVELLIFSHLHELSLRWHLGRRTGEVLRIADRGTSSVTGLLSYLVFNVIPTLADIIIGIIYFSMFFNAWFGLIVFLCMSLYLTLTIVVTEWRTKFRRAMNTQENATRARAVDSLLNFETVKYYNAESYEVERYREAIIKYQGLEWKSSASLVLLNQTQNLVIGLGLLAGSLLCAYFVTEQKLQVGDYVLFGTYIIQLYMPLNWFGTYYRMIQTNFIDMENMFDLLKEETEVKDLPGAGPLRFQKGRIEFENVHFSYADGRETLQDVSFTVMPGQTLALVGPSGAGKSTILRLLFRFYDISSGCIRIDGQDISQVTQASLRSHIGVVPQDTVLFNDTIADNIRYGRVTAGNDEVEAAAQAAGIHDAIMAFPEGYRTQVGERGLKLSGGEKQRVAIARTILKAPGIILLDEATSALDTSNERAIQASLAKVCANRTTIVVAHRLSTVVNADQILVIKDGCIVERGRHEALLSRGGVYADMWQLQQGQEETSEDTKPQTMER
XiGFP reactiv: activators of X-chromosome reactivation in mouse fibroblasts; XiGFP mouse fibroblasts, % GFP-positive cells imaging, 3 d; cells co-treated with 5-aza-dC sensitizer; scaled so ellipticine positive control = 100%; AID 743238; activation, % at 7.58 µM; actives 0.055% (n = 360,000);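 active means mean normalized replicate activation at least 10% and every replicate at or above 10%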;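 further: 0% = median of on-plate neutral control wells and 100% = ellipticine 6 µM median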
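Assay system – SV40-immortalized XiGFP fibroblast cells, line 68-5-11 · Buffer or medium – DMEM supplemented with 5-aza-dC as sensitizing agent · Dosing – one concentration, pinned · Benchmarks – positive control ellipticine, 6 µM final · Times – 3 days compound exposure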
* marks the source's active call; other numbers are inactive results.

`CO[C@H]1CN(C)C(=O)c2cc(NC(=O)NC(C)C)ccc2OC[C@@H](C)N(C(=O)C2CCC2)C[C@@H]1C` gave XiGFP reactiv 0.
C[C@H](O)C#Cc1ccc2c(c1)O[C@@H](CN(C)C(=O)CC1CC1)[C@@H](C)CN([C@@H](C)CO)S2(=O)=O was read as XiGFP reactiv -1.
Screening CN1CCc2c(sc3c2c(=O)n(-c2ccc(Cl)cc2)c2nncn32)C1 returned Myeloid diff 2 inactive and ABCB6 inh 2 100.
`CCCS(=O)(=O)NC(=O)C1(C)CCCN(C(=O)c2cccc(C(F)(F)F)c2)C1` (stereo not given) gave Myeloid diff 2 inactive, ABCB6 inh 2 76 and XiGFP reactiv 0.
`O=C(C[C@@H]1C=C[C@H](NC(=O)NC2CCCCC2)[C@H](CO)O1)NCc1ccc(Cl)cc1` gave XiGFP reactiv 0.
For O=C(COc1ccccc1Cl)Nc1ccc(NC(=O)c2ccco2)cc1 the results were Myeloid diff 2 inactive, ABCB6 inh 2 97 and XiGFP reactiv 0.
For COc1ccc(S(=O)(=O)Nc2c(O)c3ccccc3oc2=O)cc1 the results were Myeloid diff 2 active, ABCB6 inh 2 84 and XiGFP reactiv 0.
`CC(=O)N(C)C[C@H]1Oc2cc(C#CC(C)C)ccc2S(=O)(=O)N([C@@H](C)CO)C[C@@H]1C` gave XiGFP reactiv 0.
For CC1=C/C(=C\C=C(C#N)C#N)N(C)c2ccccc21 the results were Myeloid diff 2 active, ABCB6 inh 2 127 and XiGFP reactiv 0.
CSc1ccccc1NC(=O)COc1ccccc1C was read as Myeloid diff 2 active, ABCB6 inh 2 263 and XiGFP reactiv 0.
For CCN(CC)Cc1c(O)ccc2occ(C(=O)c3ccc(OC)cc3)c12 the results were Myeloid diff 2 inactive and ABCB6 inh 2 96.
For Cc1ccc2ncc(S(=O)(=O)c3ccccc3)c(N3CCCCC3C)c2c1 (stereo not given) the results were Myeloid diff 2 active, ABCB6 inh 2 99 and XiGFP reactiv 0.
`CNC[C@H]1OCCCC[C@@H](C)Oc2ccc(NC(=O)Nc3ccc(C(F)(F)F)cc3)cc2C(=O)N([C@H](C)CO)C[C@@H]1C` gave XiGFP reactiv -1.
Screening COc1cccc(CNC(=O)c2cc(S(=O)(=O)N3CCOCC3)cn2C)c1 returned Myeloid diff 2 inactive, ABCB6 inh 2 97 and XiGFP reactiv 23*.
CN(CCOc1ccccc1)CC(=O)Nc1cc([N+](=O)[O-])ccc1Cl was read as Myeloid diff 2 inactive, ABCB6 inh 2 106 and XiGFP reactiv 0.
CCCNC(=O)N1CCC2(CC1)CN(Cc1ccccc1)[C@@H](CO)c1[nH]c3cc(OC)ccc3c12 was read as XiGFP reactiv 0.
Screening CCOc1cc(C)c(S(=O)(=O)NC2CC(C)(C)NC(C)(C)C2)cc1C returned Myeloid diff 2 inactive, ABCB6 inh 2 98 and XiGFP reactiv 0.
Screening COc1ccc(OC)c(-c2cc(C(=O)Nc3c(C)nn(Cc4ccccc4C)c3C)no2)c1 returned Myeloid diff 2 active and ABCB6 inh 2 98.
COc1ccc(NC(=O)N(C)C[C@@H]2Oc3c(NS(=O)(=O)c4ccc(Cl)cc4)cccc3C(=O)N([C@@H](C)CO)C[C@@H]2C)cc1 was read as XiGFP reactiv -1.
COc1ccccc1CNC(=O)C[C@@H]1CC[C@H](NC(=O)CC2CC2)[C@@H](CO)O1 was read as XiGFP reactiv 0.
`CCCNC(=O)N1CC2(CN(S(=O)(=O)c3ccc(OC)cc3)C2)c2c(n(C)c3cc(OC)ccc23)[C@@H]1CO` gave XiGFP reactiv 0.
CCCCON1C(=O)c2cccc3cccc(c23)C1=O was read as Myeloid diff 2 inactive, ABCB6 inh 2 99 and XiGFP reactiv 0.
Screening CCCN(CCC)CC(O)Cn1cc(/C=C/C(=O)c2cccs2)c2ccccc21 (stereo not given) returned Myeloid diff 2 active, ABCB6 inh 2 111 and XiGFP reactiv 1.
`CCc1ccc(-c2nc(SCC(=O)N(CCOC)c3c(N)n(Cc4ccccc4)c(=O)[nH]c3=O)n[nH]2)cc1` gave Myeloid diff 2 inactive, ABCB6 inh 2 96 and XiGFP reactiv 0.
For CN(C)c1ccc(/C=C(\C#N)C(=O)Nc2nc3c(s2)CCN(Cc2ccccc2)C3)cc1 the results were Myeloid diff 2 active and ABCB6 inh 2 284.
Screening CCN(CC)S(=O)(=O)c1ccc(Cl)c(C(=O)OC)c1 returned Myeloid diff 2 active and ABCB6 inh 2 98.
Cc1cc(C)n2c(SCC(=O)NCc3ccco3)nnc2n1 was read as Myeloid diff 2 inactive and ABCB6 inh 2 99.
`CN1[C@@H]2c3ccc(-c4ccncc4)c(=O)n3C[C@@H]2[C@@H](CO)[C@@H]1C(=O)NCCc1ccccc1` gave XiGFP reactiv 0.
Screening CCN1Cc2c(/C=C/c3ccccc3)nc3ccc(OC)cc3c2N(c2cccc(Cl)c2)C1 returned Myeloid diff 2 active, ABCB6 inh 2 151 and XiGFP reactiv 6.
For C[C@H](CO)N1C[C@H](C)[C@@H](CN(C)Cc2ccc(C(F)(F)F)cc2)Oc2c(NS(=O)(=O)c3ccc(F)cc3)cccc2C1=O the results were XiGFP reactiv 0.
Cc1ccc(S(=O)(=O)N(C)C[C@H]2Oc3ccc(NS(=O)(=O)c4ccc(Cl)cc4)cc3C(=O)N([C@@H](C)CO)C[C@H]2C)cc1 was read as XiGFP reactiv 0.
Screening Cc1ccc(O)c(C(=O)c2cc(C#N)c(=O)n(-c3c(C)n(C)n(-c4ccccc4)c3=O)c2)c1 returned Myeloid diff 2 active and ABCB6 inh 2 86.
Cc1cccc(NC(=S)N(CCN(C)C)C(C)c2ccccn2)c1 (stereo not given) was read as Myeloid diff 2 active and ABCB6 inh 2 93.
Screening COc1ccc(C(=O)C2CCCN(Cc3ccc(C#CCCO)cc3)C2)cc1F (stereo not given) returned Myeloid diff 2 active, ABCB6 inh 2 114 and XiGFP reactiv 0.
`COc1ccc(CNc2cccnc2Cl)cc1` gave Myeloid diff 2 inactive, ABCB6 inh 2 95 and XiGFP reactiv 0.
Cc1ccc(C)c(Cn2nnc3c(=O)[nH]c(C4CCCN(C(=O)C5CCC5)C4)nc32)c1 (stereo not given) was read as Myeloid diff 2 inactive and ABCB6 inh 2 102.
`CCOc1ccccc1NC(=O)C(OC(=O)c1ccccc1)c1ccccc1` (stereo not given) gave Myeloid diff 2 inactive, ABCB6 inh 2 96 and XiGFP reactiv 0.
For CCCC#Cc1ccc2c(c1)O[C@@H](CN(C)C(=O)NC(C)C)[C@H](C)CN([C@H](C)CO)S2(=O)=O the results were XiGFP reactiv 0.
Screening COc1ccc2c3c(n(C)c2c1)[C@H](CO)N(Cc1ccc2c(c1)OCO2)CC31CN(C(=O)c2ccc3c(c2)OCO3)C1 returned XiGFP reactiv 0.
For CCC(=O)N1[C@H](C(=O)OC)[C@@H](CO)[C@@H]2Cn3c(ccc(/C=C/c4ccccc4)c3=O)[C@@H]21 the results were XiGFP reactiv 0.
Screening CC=Cc1ccc2n(c1=O)C[C@H]1[C@H](CO)[C@@H](C(=O)N(C)C)N(CC3CCCC3)[C@@H]21 (mixture of isomers) returned XiGFP reactiv 0.
COc1ccc(/C=C2\SC(=S)N(CC(=O)N3CCN(C)CC3)C2=O)cc1 was read as Myeloid diff 2 inactive, ABCB6 inh 2 103 and XiGFP reactiv 0.

Screens (PubChem BioAssay)
